The source of these data is ChEMBL document CHEMBL4007382 (Eur J Med Chem, 2017).

Each structure is given as a SMILES string. pIC50: −log10 of the molar value. Bounds are passed on as bounds.

The target of one test is Acetylcholinesterase (Electrophorus electricus, UniProt O42275). As to the kind of experiment: Inhibition of electric eel AChE using S-acetylthiocholine iodide as substrate preincubated for 60 mins followed by substrate addition measured after 5 mins by Ellman's method.
Another test deals with Cholinesterase (Equus caballus, UniProt P81908). Put plainly: Inhibition of equine serum BuChE using S-butyrylthiocholine iodide as substrate preincubated for 60 mins followed by substrate addition measured after 5 mins by Ellman's method. The procedure, abridged:
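Equine serum BChE (0.1 U/mL) in 100 mM sodium phosphate, pH 8, was preincubated at 37°C for 60 min with seven inhibitor concentrations (top 1×10^-5 M; stocks in acetonitrile:water 1:9). Added mix contained BTCh 2.5 mM and DTNB 3.4 mM. A412 was read for 5 min at 37°C, with enzyme-free blank subtracted. Triplicates.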

Sequence of Acetylcholinesterase (O42275 whole entry): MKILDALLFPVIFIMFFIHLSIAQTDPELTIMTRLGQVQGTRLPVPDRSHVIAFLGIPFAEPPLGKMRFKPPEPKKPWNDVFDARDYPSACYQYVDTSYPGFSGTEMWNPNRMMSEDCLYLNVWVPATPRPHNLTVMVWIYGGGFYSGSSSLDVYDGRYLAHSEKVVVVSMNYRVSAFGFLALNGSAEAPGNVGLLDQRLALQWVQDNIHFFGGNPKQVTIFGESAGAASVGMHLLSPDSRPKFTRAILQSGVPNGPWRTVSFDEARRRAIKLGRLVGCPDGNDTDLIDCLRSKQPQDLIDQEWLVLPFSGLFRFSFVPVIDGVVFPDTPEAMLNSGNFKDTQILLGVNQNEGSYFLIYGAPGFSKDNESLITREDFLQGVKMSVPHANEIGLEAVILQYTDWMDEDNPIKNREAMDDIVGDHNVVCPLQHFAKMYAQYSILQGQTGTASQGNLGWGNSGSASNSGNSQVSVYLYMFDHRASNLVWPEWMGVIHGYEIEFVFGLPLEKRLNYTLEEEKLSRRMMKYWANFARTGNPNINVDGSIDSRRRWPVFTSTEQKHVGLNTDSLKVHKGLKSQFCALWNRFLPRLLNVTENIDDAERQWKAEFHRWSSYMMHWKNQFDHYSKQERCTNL
Sequence of Cholinesterase (P81908 whole entry): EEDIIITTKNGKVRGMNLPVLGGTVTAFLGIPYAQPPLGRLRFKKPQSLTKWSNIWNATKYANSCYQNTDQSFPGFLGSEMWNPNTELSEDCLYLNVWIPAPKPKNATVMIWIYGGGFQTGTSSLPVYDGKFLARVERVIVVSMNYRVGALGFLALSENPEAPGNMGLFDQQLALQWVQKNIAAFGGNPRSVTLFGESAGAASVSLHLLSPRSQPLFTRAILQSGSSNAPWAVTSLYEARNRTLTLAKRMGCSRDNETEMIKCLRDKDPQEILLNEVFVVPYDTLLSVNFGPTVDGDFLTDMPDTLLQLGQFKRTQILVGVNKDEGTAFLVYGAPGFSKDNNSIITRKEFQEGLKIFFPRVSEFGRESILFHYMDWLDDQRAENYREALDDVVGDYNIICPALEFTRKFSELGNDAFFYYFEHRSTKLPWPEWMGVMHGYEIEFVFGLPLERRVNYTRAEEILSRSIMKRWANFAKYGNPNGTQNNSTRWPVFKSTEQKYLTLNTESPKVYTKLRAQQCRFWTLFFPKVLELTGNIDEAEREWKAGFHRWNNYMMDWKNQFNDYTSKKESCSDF

In the case of `CN(C)C(=O)Oc1cc(OC(=O)N(C)C)cc(C(O)CNC(C)(C)c2ccccc2)c1` (stereo not given), the pIC50 at Acetylcholinesterase was < 4.00; against Cholinesterase it was 6.32.

In the case of `CCN(C)C(=O)Oc1cc(OC(=O)N(C)CC)cc(C(O)CNC(C)(C)C)c1` (stereo not given), the figures for the pIC50 at Acetylcholinesterase and against Cholinesterase were < 4.00 and 6.95, respectively.

Take `CN(C)C(=O)Oc1cc(OC(=O)N(C)C)cc(C(O)CNC2CCCC2)c1` (stereo not given): the pIC50 is 4.18 at Acetylcholinesterase and 6.88 at Cholinesterase.

`C#Cc1cccc(NCC(O)c2cc(OC(=O)N(C)C)cc(OC(=O)N(C)C)c2)c1` (stereo not given): the pIC50 against Acetylcholinesterase was < 4.00; against Cholinesterase it was 6.16.

Turning to `CN(C)C(=O)Oc1cc(OC(=O)N(C)C)cc(C(O)CNc2ccc(I)cc2)c1` (stereo not given), the pIC50 at Acetylcholinesterase is < 4.00; against Cholinesterase, 5.33.

As to `CCN(C)C(=O)Oc1cc(OC(=O)N(C)CC)cc(C(O)CN2CCCCC2)c1` (stereo not given), the figures for the pIC50 against Acetylcholinesterase and against Cholinesterase were < 4.00 and 6.97, respectively.

Take `CN(C)C(=O)Oc1cc(OC(=O)N(C)C)cc(C(O)CN2CCCCC2)c1` (stereo not given): the results for the pIC50 against Acetylcholinesterase and at Cholinesterase were < 4.00 and 7.00, respectively.

In the case of `CN(C)C(=O)Oc1cc(OC(=O)N(C)C)cc(C(O)CNC2CCCCC2)c1` (stereo not given), the pIC50 on Acetylcholinesterase is < 4.00; on Cholinesterase it was 6.65.

In the case of `CN(C)C(=O)Oc1cc(OC(=O)N(C)C)cc(C(O)CNc2ccccc2)c1` (stereo not given), the pIC50 on Acetylcholinesterase is < 4.00; at Cholinesterase, 5.62.

Regarding `CN(C)C(=O)Oc1cc(OC(=O)N(C)C)cc(C(O)CN2CCCC2)c1` (stereo not given), the pIC50 against Acetylcholinesterase is 4.38; against Cholinesterase, 6.60.
